# Screens as filed in PubChem BioAssay.
# Scp1 inh = blocks human Scp-1 phosphatase activity | Recombinant Scp1, phosphopeptide, malachite green phosphate absorbance | 340,000 compounds, 0.88% hits | AID 493091 | inhibition, % at 20 µM | Q9GZU7;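 active = inhibition above about 50% at 20 µM, limit read from the data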;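 note: plate controls were DMSO wells with enzyme for no effect and wells lacking enzyme for full effect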
#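 Incubation: 45 min enzyme reaction at room temperature / System: truncated SCP-1 phosphatase (76-261aa) / Reagent: Phospho 17-mer peptide substrate / Buffer or medium: Acidic Tris acetate buffer with magnesium and detergent / Signal: absorbance at 630 nm / Doses: one concentration, 20 µM, with 1.0% DMSO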
# LMPTP inh = LMPTP (human) inhibition; 360,000 compounds, 0.22% hits; inhibition, % at 20 µM; recombinant LMPTP-A, OMFP fluorogenic substrate, fluorescence intensity; P24666;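 active = compounds that cut the enzyme signal by at least half of the control window in the single-dose screen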;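 note: plate controls were DMSO wells with enzyme plus substrate for no effect and substrate without enzyme for full effect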
# Target sequence (P24666 whole entry, looked up): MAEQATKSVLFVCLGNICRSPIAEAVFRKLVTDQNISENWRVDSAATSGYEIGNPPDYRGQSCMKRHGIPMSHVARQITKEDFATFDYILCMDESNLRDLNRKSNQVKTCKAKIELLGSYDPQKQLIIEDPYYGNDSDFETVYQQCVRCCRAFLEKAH
#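 Test system: LMPTP-A phosphatase enzyme; input: 0.625 nM LMPTP-A final; reagent: OMFP substrate, 400 µM final; compound dosing: 20 µM single dose, 3% DMSO; incubation: 50 min dark incubation at room temperature; measured by: endpoint fluorescence intensity from OMFP dephosphorylation; measure: % inhibition relative to no-enzyme and uninhibited control wells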
# SUMO1 PPI mod = SUMO1-SIM interaction modulation; SUMO1 binding to a labelled peptide, TR-FRET, 1 h; inhibition, % at 20 µM; 360,000 compounds, 0.33% hits; AID 602429; in the data active = inhibition above about 37%
# STEP inh = STEP (human) phosphatase inhibition. recombinant STEP, OMFP fluorogenic substrate, fluorescence. 360,000 compounds, 0.25% hits. inhibition, % at 20 µM. P54829;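 active = inhibition at 20 µM, scaled per plate between control wells, above about 37%, limit read from the data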;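 note: 0% = DMSO with enzyme and substrate and 100% = substrate only without enzyme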
#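 Material: STEP (striatal-enriched tyrosine phosphatase) enzyme, cell-free; Compound dosing: 20 µM single dose in 1% DMSO; Technique: fluorescence read at 480 nm ex / 540 nm em; Times: reaction 20 min, ambient temperature; Medium: 50 mM Bis-Tris pH 6.0 with 2.5 mM DTT and 0.005% Tween 20; Also added: OMFP at 25 µM.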
# DNMT1 inh = DNMT1 (human) enzyme inhibition. inhibition (reported as % activation of signal), % at 10 µM. DNMT1 molecular beacon, Hinp1I cleavage, fluorescence. 360,000 compounds, 0.83% hits. AID 588458. P26358; in the data active = inhibition above about 50%
# Rpn11 block = blocks the human proteasome subunit Rpn11; O00487; human 26S proteasome, Ub4-pepOG fluorescence polarization; 20S core pre-blocked with epoxomicin; inhibition, % at 20 µM; 360,000 compounds, 0.59% hits;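 active = inhibition at 20 µM, scaled to each plate's controls, above about 33%, limit read from the data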
# Target sequence (O00487 whole entry, looked up): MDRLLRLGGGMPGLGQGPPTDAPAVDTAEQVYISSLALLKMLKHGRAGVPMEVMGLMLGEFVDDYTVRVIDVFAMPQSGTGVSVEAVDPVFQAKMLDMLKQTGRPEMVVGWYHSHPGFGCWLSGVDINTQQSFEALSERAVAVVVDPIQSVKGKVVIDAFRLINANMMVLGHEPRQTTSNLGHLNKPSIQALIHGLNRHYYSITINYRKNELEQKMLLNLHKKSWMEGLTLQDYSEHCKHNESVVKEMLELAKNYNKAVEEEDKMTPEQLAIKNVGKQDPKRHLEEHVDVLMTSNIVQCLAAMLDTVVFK
# DNMT1 confirm = confirmation of human DNMT1 inhibitors; shares compounds with DNMT1 inh; DNMT1 molecular beacon HinP1I cleavage, fluorescence; inhibition, % at 10 µM; 2,300 compounds, 8% hits;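 active = average inhibition of at least 30% in the single-concentration confirmation test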
# DNMT1 interf = beacon fluorescence artifact counter-screen; shares compounds with DNMT1 inh; DNMT1 molecular beacon spectral interference counterscreen, fluorescence 485/520; activation (fluorescence interference), % at 10 µM; 2,300 compounds, 1% hits; AID 602387;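 active = activation of at least 30% at 10 µM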;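 note: DNMT1 catalytic domain with a HinP1I cleavage step and a FAM/dabcyl DNA beacon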
# Starred values were filed as active, the others as inactive; x = not tested or not shown. Hits are enriched below; roughly 2.3% of the tested compounds scored in any of these assays.
SMILES,Scp1 inh,LMPTP inh,SUMO1 PPI mod,STEP inh,DNMT1 inh,Rpn11 block,DNMT1 confirm,DNMT1 interf
CCOC(=O)c1c(NC(=O)N/N=C/c2ccccc2OCC)sc(C(C)=O)c1C,-3,2,1,1,56*,22,4,2
O=C(Nc1cccc(N2CCCC2)c1)c1cccs1,-8,17,7,1,59*,23,3,5
Cc1cc(=O)[nH]c(SCC(=O)NCc2ccco2)n1,67*,0,23,4,56*,-2,1,3
COc1ccc(CCNC(=O)c2cc3c(=O)n4ccccc4nc3n(Cc3ccco3)c2=N)cc1OC,7,23,10,1,8,0,x,x
CCN(CC)S(=O)(=O)c1cccc(C(=O)N[C@H](C(=O)NC2=NCCS2)C(C)C)c1,-10,-2,0,-4,66*,25,-1,2
COc1cc(NC(=O)c2ccc(Cl)cc2Cl)ccc1-c1cc2ccccc2oc1=O,-4,4,2,-1,66*,-3,-1,-2
Cc1ccnc(NC(=O)C2CC(=O)N(c3ccc4c(c3)OCCO4)C2)c1 (centres undefined),-6,0,4,-2,1,0,x,x
Cn1nc(C(=O)OCC(=O)Nc2cc(Cl)ccc2C#N)c2ccccc2c1=O,-7,-1,2,4,-1,4,x,x
COc1cc2c(cc1[N+](=O)[O-])-c1ccc([N+](=O)[O-])cc1C2,x,1,-75,3,-12,0,x,x
COc1ccc(S(=O)(=O)/N=C2/NC(=O)/C(=C\c3ccco3)S2)cc1,0,-1,9,1,23,5,x,x
O=C(c1ccc(CS(=O)c2ccc(F)cc2)o1)N1CCN(C2CCCCC2)CC1 (centres undefined),-6,0,8,2,-1,8,x,x
O=C(c1cc2cc(Cl)ccc2oc1=O)N1CCN(c2ccccn2)CC1,0,1,-6,1,89*,1,-2,2
COc1ccc(NC(=O)C2Cc3c(-c4cccc(C(N)=O)c4)ccnc3O2)cc1 (centres undefined),x,-1,3,1,55*,1,12,6
Cc1ccc(-c2nc3c(c(=O)[nH]c(=O)n3Cc3ccccc3)n2C)o1,27,10,0,2,70*,-10,4,0
COc1ccccc1CCNC(C)CCc1ccc(O)cc1 (centres undefined),-5,-1,0,-4,68*,-10,11,3
C/C(=N\Nc1ccc([N+](=O)[O-])cc1)c1ccc(N2CCOCC2)cc1,-5,3,-11,4,-6,22,x,x
COc1ccc(/C=N/Nc2cc(N(C)C)nc(N(C)C)n2)cc1,-2,6,-6,5,51*,3,-3,-11
CCc1cc2c(=O)n3c(nc2s1)-c1[nH]c2ccc(OC)cc2c1CC3,2,2,-2,1,76*,8,5,5
CC(=O)c1ccccc1C(=O)N1CCC(n2nccc2NC(=O)C2CC2)CC1,-8,0,-3,-4,-4,11,x,x
CCCSc1nc2c(c(=O)[nH]c(=O)n2C)n1Cc1ccc(C)cc1,-2,0,1,1,54*,-6,0,1
C=C(C)C1(O)OC(=O)C=C1OC (centres undefined),4,0,-2,-3,53*,0,5,4
CS(=O)(=O)Nc1ccc(C(=O)NC2CCCC2)cc1,-21,-1,-1,0,80*,-5,1,3
